# Assay outcomes as filed in PubChem BioAssay.
# Compounds with a hit are over-represented: about 2.7% of the library has one in this group of screens.
# PAFAH2 inh – PAFAH2 (human) inhibition; Q99487; recombinant PAFAH2, FP-rhodamine activity probe, fluorescence polarization; inhibition, % at 3.39 µM; 340,000 tested, 0.99% active; AID 492956;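 active = inhibition above the mean over all tested compounds plus 3 SD, cut at about 30% in these data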;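 also: inhibitors block probe labeling of enzyme so polarization drops; 0% = enzyme with DMSO and 100% = wells lacking PAFAH2 protein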
# ASAP1 GAP inh – blocks human ASAP1-stimulated Arf1 GTP hydrolysis; Q9ULH1; GDP FP detection; inhibition, % at 16.5 µM; 360,000 tested, 0.19% active; in the data active = inhibition above about 25%;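 also: 0% = vehicle with enzyme and substrate and 100% = no enzyme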
# PAFAH1B3 FP inh – inhibitors of human PAFAH1B3. Q15102. recombinant PAFAH1B3, FP-rhodamine probe, fluorescence polarization. inhibition, % at 3.39 µM. 340,000 tested, 0.28% active. AID 492972;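 active = inhibition above the screen-wide average of all tested compounds plus 3 SD, cut at about 25% in these data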;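 also: 0% = enzyme with DMSO only and 100% = wells lacking PAFAH1B3 protein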
# pPAFAH inh – inhibitors of human plasma PAF acetylhydrolase (pPAFAH); Q13093; 330,000 tested, 1.5% active; recombinant pPAFAH, FP-rhodamine probe fluorescence polarization; inhibition, % at 3.39 µM;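 active = inhibition above the mean inhibition across the screen plus 3 SD, cut at about 25% in these data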;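 also: inhibitors block binding of the rhodamine activity-based probe so polarization drops; 0% = enzyme with DMSO and 100% = wells lacking pPAFAH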
# Target sequence (Q13093 whole entry, looked up): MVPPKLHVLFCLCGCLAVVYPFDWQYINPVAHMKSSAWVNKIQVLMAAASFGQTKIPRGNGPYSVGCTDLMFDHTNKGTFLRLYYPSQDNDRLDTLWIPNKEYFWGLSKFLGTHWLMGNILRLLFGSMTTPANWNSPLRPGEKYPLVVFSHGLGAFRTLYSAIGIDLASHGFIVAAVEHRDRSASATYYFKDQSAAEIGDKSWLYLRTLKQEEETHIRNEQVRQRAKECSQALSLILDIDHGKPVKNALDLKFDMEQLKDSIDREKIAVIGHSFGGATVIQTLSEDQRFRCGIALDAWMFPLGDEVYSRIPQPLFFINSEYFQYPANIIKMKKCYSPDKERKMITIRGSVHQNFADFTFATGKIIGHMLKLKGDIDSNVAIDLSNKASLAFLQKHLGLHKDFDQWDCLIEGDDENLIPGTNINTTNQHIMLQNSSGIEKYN
# ARFGAP1 inhibitor – inhibitors of rat ARFGAP1. Arfgap1-stimulated ARF1 GTP hydrolysis, GDP FP detection. 360,000 tested, 0.26% active. inhibition, % at 16.5 µM;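 active = inhibition above a per-plate limit, mean inhibition of low control wells plus 3 SD, cut at about 25% in these data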;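 also: 0% = DMSO wells with enzyme and 100% = wells lacking Arfgap1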
#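 System: truncated rat Arfgap1 GAP domain / Benchmarks: high control wells lacking Arfgap1, low control full reaction with DMSO / Times: compound-enzyme preincubation 20 min, reaction 120 min, detection 60 min, 25 °C / Repeats: one replicate per compound / Also added: human ARF1(Δ1-17)-GTP substrate / Measured by: Tracer-displacement fluorescence polarization with EDTA stop, 620/688 nm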
# PAFAH1B2 FP inh – inhibitors of human PAFAH1B2 | P68402 | recombinant PAFAH1B2, FP-rhodamine activity probe, fluorescence polarization | inhibition, % at 3.39 µM | 340,000 tested, 1.2% active | AID 492953;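 active = inhibition above the mean of all tested compounds plus 3 SD, cut at about 24% in these data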;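 also: 0% = enzyme with DMSO and 100% = wells lacking PAFAH1B2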
# ASAP1 GAP conf – confirmation of human ASAP1 inhibitors | shares compounds with ASAP1 GAP inh | ASAP1-stimulated Arf1 GTPase, GDP fluorescence polarization | inhibition, % at 16.5 µM | 620 tested, 37% active | AID 624431;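 active = mean inhibition over triplicates exceeds the hit threshold derived for the earlier primary screening run, cut at about 25% in these data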
# The depositor's hits bear a star; · = no result shown.
SMILES,PAFAH2 inh,ASAP1 GAP inh,PAFAH1B3 FP inh,pPAFAH inh,ARFGAP1 inhibitor,PAFAH1B2 FP inh,ASAP1 GAP conf
CCOc1cc2c(C#N)c(N(CC)CC)nc(N)c2c(N)n1,-2,33*,-3,7,20,12,9
CCCCNC(=O)NC(C(=O)OC)C12CC3CC(CC(C3)C1)C2 (stereo not drawn),-1,30*,3,-2,13,6,-4
COc1ccc(NS(=O)(=O)c2cccc(C(=O)NNC(=O)CNC(=O)c3ccco3)c2)cc1,-2,-5,2,11,-4,2,·
O=c1cc(-c2ccc(O)cc2)oc2c(C3O[C@H](CO)[C@@H](O)[C@H](O)[C@H]3O)c(O)cc(O)c12 (stereo partly drawn),1,-4,8,6,-1,5,·
CN(Cc1cccc(Cl)c1Cl)C(=O)CCNC(=O)c1ccco1,-9,29*,7,0,-4,2,1
CCCN1C(=O)c2n[nH]c(C(C)C)c2C1c1cccc(C(F)(F)F)c1 (stereo not drawn),·,0,·,·,4,·,·
CCC(=O)NC(c1cccs1)c1cc([N+](=O)[O-])c2cccnc2c1OC (stereo not drawn),·,43*,·,·,23,·,13
C/C(=N/NC(=O)CNC(=O)CCc1ccccc1)c1ccc(Cl)cc1,4,-13,-4,-2,18,5,·
CCCc1cc(C(=O)NC(C)C2CCCO2)cs1 (stereo not drawn),0,9,3,0,14,-2,·
C[C@H](CO)N1C[C@H](C)[C@H](CN(C)C(=O)Nc2ccc(F)cc2)Oc2c(NC(=O)c3ccc(-c4nccs4)cc3)cccc2C1=O,-4,31*,1,-1,6,-3,10
COCCCn1c(=O)c2ccccc2n(Cc2ccccc2)c1=O,4,12,6,2,-5,2,·
CCOc1ccc2[nH]c(C(=O)N/N=C/c3cc(OC)c(OC)c(OC)c3)cc2c1,-9,27*,20,12,20,15,51*
S=C(SCc1nc(-c2ccc(Cl)cc2)no1)N1CCSCC1,·,19,·,·,8,·,·
CCCN1CCCCC(NC(=O)COCc2ccccc2)C1=O (stereo not drawn),·,-13,·,·,-3,·,·
NC(=O)c1ccc(NC(=O)COC(=O)CCSc2ccccc2)cc1,-6,-7,1,10,-3,4,·
COc1ccc(OC)c(C2SCCN2S(=O)(=O)c2cccc(C(F)(F)F)c2)c1 (stereo not drawn),7,25*,3,1,1,1,8
COc1ccc(N/N=C(\C#N)C(=N)SCc2ccccc2)cc1,10,26*,4,·,5,7,1
C[C@H]1COc2cc(N3CCOCC3)ccc2S(=O)(=O)N1,·,-11,·,·,-7,·,·
C[C@@H]1CN([C@H](C)CO)C(=O)c2c(c3ccccc3n2C)-c2ccccc2CO[C@H]1CN(C)C(=O)NC1CCCCC1,·,14,·,·,2,·,·
COc1ccc2cc(C(=O)Nc3ccc(F)cc3)sc(=O)c2c1OC,-6,26*,-3,-2,-5,-1,22
COc1ccc(N(C)S(=O)(=O)c2cccc(C(=O)NCc3ccc4c(c3)OCO4)c2)cc1,14,25*,1,9,4,7,6
Cc1cc(OCC(=O)Nc2ccc3oc(-c4ccncc4)nc3c2)ccc1Cl,0,28*,2,-5,14,2,131*
CCCCOCC1CN(CCCC)S(=O)(=O)c2c(cccc2Sc2ccc(OC)c(OC)c2)O1 (stereo not drawn),·,10,·,·,-14,·,·
CC(C)(C)c1nc(N2CCN(C(=O)c3ccco3)CC2)c2nnn(Cc3ccccc3)c2n1,-7,49*,-4,8,14,-1,3
CCCCOC(=O)Sc1nc2ccccc2o1,-6,25*,8,3,-1,-1,-1
C=CCn1c(-c2cccc3ccccc23)n[nH]c1=S,1,52*,0,7,5,2,-3
CC(Sc1ccsc1[N+](=O)[O-])C(=O)NCc1ccccc1 (stereo not drawn),·,25*,·,8,8,·,3
